The values that follow come from ChEMBL document CHEMBL1833886, “Synthesis and evaluation of furoxan-based nitric oxide-releasing derivatives of tetrahydroisoquinoline as anticancer and multidrug resistance reversal agents” (Bioorg Med Chem Lett, 2011).

As a reminder, the IC50 is the midpoint of a concentration-inhibition curve. A higher IC50 goes with weaker potency in that assay.

Experiment [1] in a line: Cytotoxicity against adriamycin-resistant human K562/A02 cells after 48 hrs by MTT assay. The note with it: K562/A02, 48 h. In kind it is functional, cell-based. The method in brief: (§1)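 K562 and adriamycin-selected K562/A02 cells in RPMI 1640 with 10% fetal calf serum, 37 °C, 5% CO2; kept drug-free >14 days before assay. Log-phase cells at 1 × 10⁵/mL in 96-well plates, exposed to a range of compound concentrations (DMSO stock, final DMSO ≤0.1%) for 48 h. MTT added during last 4 h, formazan in DMSO, read at 570 nm. Duplicate wells, ≥3 experiments. IC50 by Bliss method.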
Background: Formazan colour is commonly taken as a measure of viable cells.

Experiment [2] has as its system K562. The experiment can be described thus: Reversal of P-gp-mediated multidrug-resistance in human K562 cells at 10 uM after 48 hrs by MTT assay relative to adriamycin. In kind it is cell-based. The method in brief: (§2)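 Cells at 3 × 10⁴/well received graded adriamycin plus test compound (final 10 µM), 48 h at 37 °C, 5% CO2, then MTT read-out at 570 nm. Adriamycin IC50 by Bliss method. Fold reversal = IC50 of adriamycin alone / IC50 with modulator. Student's t test versus no modulator, P < 0.05.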

Experiment [3] has as its system K562/A02. The experiment can be described thus: Reversal of P-gp-mediated multidrug-resistance in adriamycin-resistant human K562/A02 cells at 10 uM after 48 hrs by MTT assay relative to adriamycin. In kind it is cell-based. The method in brief:
as §2

Experiment [4] deals with K562. The experiment can be described thus: Cytotoxicity against human K562 cells after 48 hrs by MTT assay. The class given is functional, cell-based. Conditions: K562, 48 h. Summed up:
as §1

The subject of experiment [5] is K562/A02. The experiment is described as follows: Induction of NO production in adriamycin-resistant human K562/A02 cells at 10 uM after 24 hrs by Griess assay. The class given is functional, cell-based. The method in brief: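 K562/A02 cells (5 × 10⁶ per well) exposed in triplicate to 10 µM compound for 24 h, harvested and lysed. Lysates mixed with Griess reagent 30–300 min, absorbance at 570 nm. Nitrite/nitrate quantified against sodium nitrate standard curve; diluent-treated cells as background control. Mean SD of three separate experiments.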

In experiment [6] the test system is K562/A02. The experiment can be described thus: Inhibition of P-gp-mediated rhodamine-123 uptake in adriamycin-resistant human K562/A02 cells assessed as rhodamine-123 accumulation at 10 uM after 60 mins by flow cytometry. The class given is cell-based. The method in brief:
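Rhodamine123 uptake in K562/A02 cells followed by fluorescence after treatment with 10 µM (final) modulator; verapamil group as reference, untreated control. Intracellular rhodamine123 read from a rhodamine123 standard curve, fluorescence taken as relative concentration. Student's t test, P < 0.05.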
(In general: Flow cytometry measures light scatter and fluorescence of single cells or particles in a stream.)

The structures appear in SMILES notation. Activity calls are given as the source filed them. No cut-off for these calls is given here.

Take `COc1cc2c(cc1OC)C(COc1ccccc1)N(C(=O)CCC(=O)OCCOc1no[n+]([O-])c1S(=O)(=O)c1ccccc1)CC2` (stereo not given): the figures for the 50% inhibitory concentration (IC50) in experiment [1] and in experiment [4] were 10.8 µM and 1.45 µM, respectively. Also, the fold change (FC) worked out at 1.54 in experiment [2] and 10.7 in experiment [3].

As to `COc1ccc(CC2c3cc(OC)c(OC)cc3CCN2C(=O)CCC(=O)OCCCCCCOc2no[n+]([O-])c2S(=O)(=O)c2ccccc2)cc1OC` (stereo not given), the IC50 in experiment [1] is 12.5 µM; in experiment [4], 1.65 µM. Further, the fold change (FC) in experiment [2] is 1.35; in experiment [3] it was 1.96.

In the case of `CCCCCCCCN/C(=N/C#N)N1CCc2cc(OC)c(OC)cc2C1Cc1ccc(OC)c(OC)c1` (stereo not given), the IC50 in experiment [1] is above 500 µM. The outcome in experiment [5] was inactive.

For `COc1cc2c(cc1OC)C(Cc1cccc3ccccc13)N(C(=O)CCC(=O)OCCCCCCOc1no[n+]([O-])c1S(=O)(=O)c1ccccc1)CC2` (stereo not given), the 50% inhibitory concentration (IC50) in experiment [1] amounted to 12.3 µM; in experiment [4], 1.6 µM. For the same compound, the fold change (FC) in experiment [2] was found to be 1.35; in experiment [3] it was 5.05.

Consider `COc1cc2c(cc1OC)CN(C(=O)CCC(=O)OCCOc1no[n+]([O-])c1S(=O)(=O)c1ccccc1)CC2`, for which the results for the 50% inhibitory concentration (IC50) in experiment [1] and in experiment [4] were 12.7 µM and 1.15 µM, respectively. Further, the figures for the fold change (FC) in experiment [2] and in experiment [3] were 1.34 and 10.7, respectively.

`COc1ccc(CC2c3cc(OC)c(OC)cc3CCN2C(=O)CCC(=O)OCCOc2no[n+]([O-])c2S(=O)(=O)c2ccccc2)cc1OC` (stereo not given): the IC50 in experiment [1] is 11.3 µM; in experiment [4] it was 1.09 µM. Besides, the values for the fold change (FC) in experiment [2] and in experiment [3] were 1.47 and 21.3, respectively. In addition, the inhibition entry in experiment [6] is “Active”. Moreover, the outcome in experiment [5] was Active.

For `COc1cc2c(cc1OC)C(COc1ccccc1)N(C(=O)CCC(=O)OCCCCOc1no[n+]([O-])c1S(=O)(=O)c1ccccc1)CC2` (stereo not given), the IC50 in experiment [1] turned out to be 17.5 µM; in experiment [4], 1.5 µM. Besides, the figures for the fold change (FC) in experiment [2] and in experiment [3] were 1.06 and 1.68, respectively.

Take `COc1cc2c(cc1OC)C(COc1ccccc1)N(C(=O)CCC(=O)OCC#CCOc1no[n+]([O-])c1S(=O)(=O)c1ccccc1)CC2` (stereo not given): the concentration for half-maximal inhibition (IC50) in experiment [1] was 6.36 µM; in experiment [4], 0.892 µM. The fold change (FC) in experiment [2] and in experiment [3] was 1.73 each time.

For the compound `COc1cc2c(cc1OC)CN(C(=O)CCC(=O)OCCCCCCOc1no[n+]([O-])c1S(=O)(=O)c1ccccc1)CC2`, the half-maximal inhibitory concentration (IC50) in experiment [1] is 14.6 µM; in experiment [4] it was 1.73 µM. Besides, the fold change (FC) is 1.09 in experiment [2] and 3.2 in experiment [3].

For the compound `COc1cc2c(cc1OC)C(Cc1cccc3ccccc13)N(C(=O)CCC(=O)OCC#CCOc1no[n+]([O-])c1S(=O)(=O)c1ccccc1)CC2` (stereo not given), the figures for the IC50 in experiment [1] and in experiment [4] were 7.5 µM and 0.875 µM, respectively. The values for the fold change (FC) in experiment [2] and in experiment [3] were 1.86 and 32, respectively. In addition, in experiment [6], the inhibition entry was “Active”. In addition, the outcome in experiment [5] was Active.

As to `COc1cc2c(cc1OC)CN(C(=O)CCC(=O)OCCCCOc1no[n+]([O-])c1S(=O)(=O)c1ccccc1)CC2`, the values for the 50% inhibitory concentration (IC50) in experiment [1] and in experiment [4] were 11.8 µM and 1.56 µM, respectively. The values for the fold change (FC) in experiment [2] and in experiment [3] were 1.5 and 1.85, respectively.

For the compound `COc1ccc(CC2c3cc(OC)c(OC)cc3CCN2C(=O)CCC(=O)OCC#CCOc2no[n+]([O-])c2S(=O)(=O)c2ccccc2)cc1OC` (stereo not given), the 50% inhibitory concentration (IC50) in experiment [1] was determined as 8.05 µM; in experiment [4] it was 0.905 µM. Also, the fold change (FC) in experiment [2] is 1.65; in experiment [3] it was 5.65.

Consider `COc1cc2c(cc1OC)CN(C(=O)CCC(=O)OCC#CCOc1no[n+]([O-])c1S(=O)(=O)c1ccccc1)CC2`, for which the half-maximal inhibitory concentration (IC50) in experiment [1] came out at 8.08 µM; in experiment [4], 0.901 µM. Moreover, the values for the fold change (FC) in experiment [2] and in experiment [3] were 1.65 and 10.1, respectively.

For `COc1cc2c(cc1OC)C(Cc1cccc3ccccc13)N(C(=O)CCC(=O)OCCCCOc1no[n+]([O-])c1S(=O)(=O)c1ccccc1)CC2` (stereo not given), the IC50 was found to be 12.2 µM in experiment [1] and 1 µM in experiment [4]. Further, the fold change (FC) is 1.47 in experiment [2] and 17.4 in experiment [3]. Moreover, the inhibition result in experiment [6] is “Active”. Besides, the outcome in experiment [5] was Active.

`COc1cccc2c1C(=O)c1c(O)c3c(c(O)c1C2=O)C[C@@](O)(C(=O)CO)C[C@@H]3O[C@H]1C[C@H](N)[C@H](O)[C@H](C)O1` [DOXORUBICIN] showed an IC50 in experiment [1] of 17.8 µM.

Turning to `COc1ccc(CCN(C)CCCC(C#N)(c2ccc(OC)c(OC)c2)C(C)C)cc1OC` (stereo not given), the fold change (FC) was found to be 0.96 in experiment [2] and 17.4 in experiment [3].

With `COc1cc2c(cc1OC)C(Cc1cccc3ccccc13)N(C(=O)CCC(=O)OCCOc1no[n+]([O-])c1S(=O)(=O)c1ccccc1)CC2` (stereo not given), the concentration for half-maximal inhibition (IC50) was 9.98 µM in experiment [1] and 1.03 µM in experiment [4]. For the same compound, the results for the fold change (FC) in experiment [2] and in experiment [3] were 1.59 and 2.02, respectively.

Consider `COc1ccc(CC2c3cc(OC)c(OC)cc3CCN2C(=O)CCC(=O)OCCCCOc2no[n+]([O-])c2S(=O)(=O)c2ccccc2)cc1OC` (stereo not given), for which the IC50 in experiment [1] was 13 µM; in experiment [4], 1.93 µM. Besides, the fold change (FC) in experiment [2] was determined as 1.1; in experiment [3], 1.88.

Turning to `COc1cc2c(cc1OC)C(COc1ccccc1)N(C(=O)CCC(=O)OCCCCCCOc1no[n+]([O-])c1S(=O)(=O)c1ccccc1)CC2` (stereo not given), the 50% inhibitory concentration (IC50) in experiment [1] was found to be 13.5 µM; in experiment [4], 1.79 µM. Besides, the fold change (FC) in experiment [2] came to 1.2; in experiment [3], 3.15.
